From ChEMBL document CHEMBL2062446, “Design of a Potent CB1 Receptor Antagonist Series: Potential Scaffold for Peripherally-Targeted Agents” (ACS Med Chem Lett, 2012)

Legend:
MDR1 = assay: Apparent permeability from apical to basal side of MDCK cells expressing MDR1; type: ADME, cell-based, Canis lupus familiaris; details: dog
Method in brief: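 MDCK cells transfected with the MDR1 gene were used to assess whether compounds are MDR1 transporter substrates.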

[1] = 1-Octanol-sodium phosphate buffer partition coefficient, log D of the compound at pH 7.4 after 24 hrs by shake flask method; type: physicochemical

SMILES | Papp A→B (MDR1) | logD at 24 h [1]
CC(C)C(=O)N[C@@H]1CCCOc2c1nn(-c1ccccc1Cl)c2-c1ccc(Cl)cc1 | 8.4 ×10⁻⁶ cm/s | 
CCOCC(=O)NC1CCCOc2c1nn(-c1ccccc1Cl)c2-c1ccc(Cl)cc1 (configuration not stated) | 6.5 ×10⁻⁶ cm/s | 
N#CC1(C(=O)NC2CCCOc3c2nn(-c2ccccc2Cl)c3-c2ccc(Cl)cc2)CC1 (configuration not stated) | 1 ×10⁻⁶ cm/s | 
CC(F)(F)CN1CCOc2c(nn(-c3ccccc3Cl)c2-c2ccc(Cl)cc2)C1=O | 7.1 ×10⁻⁶ cm/s | 4.1
CC(=O)NC1CCCOc2c1nn(-c1ccccc1Cl)c2-c1ccc(Cl)cc1 (racemic) | 14.1 ×10⁻⁶ cm/s | 
CCC(=O)NC1CCCOc2c1nn(-c1ccccc1Cl)c2-c1ccc(Cl)cc1 (racemic) | 12.1 ×10⁻⁶ cm/s | 
CC(C)C(=O)NC1CCCOc2c1nn(-c1ccccc1Cl)c2-c1ccc(Cl)cc1 (racemic) | 6.9 ×10⁻⁶ cm/s | 
O=C(NC1CCCOc2c1nn(-c1ccccc1Cl)c2-c1ccc(Cl)cc1)C1CCOCC1 (racemic) | 6.8 ×10⁻⁶ cm/s | 
COCC(=O)NC1CCCOc2c1nn(-c1ccccc1Cl)c2-c1ccc(Cl)cc1 (racemic) | 9.1 ×10⁻⁶ cm/s | 
COC(=O)NC1CCCOc2c1nn(-c1ccccc1Cl)c2-c1ccc(Cl)cc1 (racemic) | 9.1 ×10⁻⁶ cm/s | 
CCNC(=O)NC1CCCOc2c1nn(-c1ccccc1Cl)c2-c1ccc(Cl)cc1 (racemic) | 6.3 ×10⁻⁶ cm/s | 
O=C(NC1CCCOc2c1nn(-c1ccccc1Cl)c2-c1ccc(Cl)cc1)c1ccon1 (racemic) | 6.6 ×10⁻⁶ cm/s | 
O=C(NC1CCCOc2c1nn(-c1ccccc1Cl)c2-c1ccc(Cl)cc1)c1ccno1 (racemic) | 3.2 ×10⁻⁶ cm/s | 
O=C(NC1CCCOc2c1nn(-c1ccccc1Cl)c2-c1ccc(Cl)cc1)c1cnon1 (racemic) | 3 ×10⁻⁶ cm/s | 
CS(=O)(=O)CC(=O)NC1CCCOc2c1nn(-c1ccccc1Cl)c2-c1ccc(Cl)cc1 (racemic) | 2.7 ×10⁻⁶ cm/s | 
O=C1CCCN1C1CCCOc2c1nn(-c1ccccc1Cl)c2-c1ccc(Cl)cc1 (racemic) | 11.2 ×10⁻⁶ cm/s | 
